TAAR1 agonist = human TAAR1 agonists, primary screen, Fluo-8 calcium fluorescence, CHO RD-HGA16 cells; activation, % at 3 µM; hit rate 0.99% among 360,000; vehicle wells 0%, saturating PEA agonist 100%;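 active = activation above the mean activation of all test compounds in the run plus 3 SD, cut at about 38% in these data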
Target sequence (Q96RJ0 whole entry, looked up): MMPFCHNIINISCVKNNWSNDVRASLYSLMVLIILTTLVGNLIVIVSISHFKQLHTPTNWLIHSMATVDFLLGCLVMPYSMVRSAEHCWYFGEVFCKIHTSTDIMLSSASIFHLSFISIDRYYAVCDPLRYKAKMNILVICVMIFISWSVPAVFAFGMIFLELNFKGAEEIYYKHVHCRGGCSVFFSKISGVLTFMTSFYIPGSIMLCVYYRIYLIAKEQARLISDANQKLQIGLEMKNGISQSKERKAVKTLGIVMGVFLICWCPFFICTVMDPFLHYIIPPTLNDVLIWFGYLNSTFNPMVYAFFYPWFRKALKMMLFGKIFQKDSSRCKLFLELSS
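Signal – calcium-sensitive Fluo-8 signal, excitation 470-495, emission 515-575 nm · System – RD-HGA16 (CHO) cells co-expressing Gα16 and hTAAR1 · Incubation – 17-24 h seeding, 75 min 37 °C dye, 30 min RT · Compound dosing – 3 µM single concentration · Repeats – no replicates (n 1)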
OX1R antag-1 = antagonists of human orexin 1 receptor (OX1R) | Orexin/Hypocretin receptor type 1 (Homo sapiens), O43613 | OX1R-expressing cells, FRET antagonist read-out | inhibition, % at 6.6 µM | hit rate 1.8% among 330,000 | AID 485270, 2010; in the data active = inhibition mostly above about 38%, no sharp cut-off; inactive = mostly below about 40%;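 also: 0% = agonist challenge alone and 100% = reference antagonist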
TAAR1 antagonist = human TAAR1 antagonists, primary screen, Fluo-8 calcium fluorescence, CHO RD-HGA16 cells. Trace amine-associated receptor 1 (Homo sapiens), Q96RJ0. antagonist. inhibition, % at 3 µM. hit rate 1.5% among 360,000;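 active = inhibition above a per-plate cutoff, the mean inhibition of test compounds on that plate plus 3 SD, cut at about 49% in these data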;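 also: 0% = DMSO plus EC80 beta-PEA response and 100% = DMSO alone without agonist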
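System: CHO RD-HGA16 cells bearing hTAAR1. Reagent: EC80 β-phenethylamine stimulus. Schedule: seeding 17-24 h prior, 75-min 37 °C, 30-min RT dye loading. Signal: Fluo-8 intracellular calcium dye fluorescence, real-time kinetic reads. Read-out: % inhibition from peak post-agonist over basal fluorescence ratio. Benchmarks: vehicle wells and EC80 agonist wells. Replicates: n of 1.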
OX1R antag-2 = OX1R (HCRTR1) antagonists, primary screen, fluorescence, CHO/OX1R cells, Fluo-8 calcium, orexin A; inhibition, % at 5 µM; hit rate 0.43% among 330,000; AID 434989, 2010; Fluo-8 calcium fluorescence; Orexin/Hypocretin receptor type 1 (Homo sapiens), O43613;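 active = inhibition above its plate's threshold, mean inhibition of all tested compounds on the plate plus 3 SD, cut at about 37% in these data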;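 also: 0% = orexin A challenge wells and 100% = SB-334867-A antagonist wells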
CHO parental Ca = ATP-evoked calcium signal inhibitors, parental CHO, primary screen, counter-screen for OX1R antagonist project, cell-based, fluorescence, Fluo-8 calcium dye. parental CHO-K1, ATP-induced calcium, Fluo-8 fluorescence. inhibition, % at 5.6 µM. hit rate 0.63% among 330,000. AID 463079, 2010;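 active = inhibition above that plate's mean sample inhibition plus 3 SD, cut at about 26% in these data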;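 also: 0% = ATP-challenged DMSO wells and 100% = DMSO wells without ATP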
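Test system: untransfected parental CHO cell line; also added: ATP stimulus; dosing: 5.6 µM, single dose; signal: calcium-sensitive Fluo-8 fluorescence; measure: percent inhibition of ATP-evoked calcium rise, normalized to controls; benchmarks: low control ATP plus DMSO, high control DMSO only; replication: one well per compound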
GPR7 antagonist = GPR7 receptor antagonists, primary screen, cell-based, fluorescence, single concentration | Neuropeptides B/W receptor type 1 (Homo sapiens), P48145 | GPR7-expressing cells, fluorescence antagonist assay | inhibition, % at 4.4 µM | hit rate 1.1% among 290,000; in the data active = inhibition above about 16%, passing the limit was not always enough;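 also: cells stimulated with the agonist NPW; 0% = agonist with vehicle and 100% = vehicle without agonist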
Target sequence (P48145 whole entry, looked up): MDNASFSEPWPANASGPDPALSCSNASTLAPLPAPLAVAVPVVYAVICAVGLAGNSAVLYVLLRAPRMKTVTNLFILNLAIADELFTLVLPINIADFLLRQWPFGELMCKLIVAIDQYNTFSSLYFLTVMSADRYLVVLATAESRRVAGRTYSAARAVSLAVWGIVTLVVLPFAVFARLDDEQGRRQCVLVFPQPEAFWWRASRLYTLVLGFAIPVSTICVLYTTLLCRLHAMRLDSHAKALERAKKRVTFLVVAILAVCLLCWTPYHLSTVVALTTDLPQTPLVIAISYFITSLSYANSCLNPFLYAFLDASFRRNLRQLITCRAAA
GPR7 antag conf = GPR7 receptor antagonists, confirmation, cell-based, fluorescence, single concentration | GPR7-expressing cells, calcium fluorescence antagonist mode | hit rate 52% among 2,400 | shares compounds with GPR7 antagonist | inhibition, % at 4.4 µM; in the data active = inhibition above about 24%;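 also: stimulated with the GPR7 agonist NPW; 0% = agonist plus vehicle and 100% = vehicle alone without agonist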
MCHR1 antag = MCHR1 antagonists in cells, counter-screen for GPR7 antagonist project, cell-based, fluorescence, human. shares compounds with GPR7 antagonist. MCHR1-expressing cells, fluorescence antagonist assay. inhibition, % at 4.4 µM. hit rate 62% among 2,400. AID 2148, 2009; in the data active = inhibition above about 22%;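 also: 0% = vehicle with agonist and 100% = vehicle without agonist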
Starred values were filed as active, the others as inactive; / = not tested or not shown. Compounds with a hit are over-represented: about 4.6% of the library has one in this group of screens.

SMILES	TAAR1 agonist	OX1R antag-1	TAAR1 antagonist	OX1R antag-2	CHO parental Ca	GPR7 antagonist	GPR7 antag conf	MCHR1 antag
COc1cc(NC(=O)NNC(=O)c2cc3occc3n2C)cc(OC)c1OC	0	5	-21	-17	-9	-6	/	/
O=C1Nc2ccccc2-n2nnnc2C1N1CCN(c2ccc(C(F)(F)F)cc2[N+](=O)[O-])CC1 (centres undefined)	29	/	-14	/	/	/	/	/
O=C(NCc1ccc(F)cc1)c1cc(C2CCCCN2C(=O)CCc2ccccc2)on1 (centres undefined)	0	/	-5	/	/	/	/	/
CCc1ccc(Nc2n[n+](-c3ccccc3)c(-c3c(Cl)cccc3Cl)s2)cc1	59*	36	92*	103*	93*	45*	60*	73*
O=C(OCC(=O)N1CCCCCC1)c1ccccc1Br	0	7	-8	-10	-14	/	/	/
O=C(NCc1cccnc1)c1cccc(S(=O)(=O)Nc2cccc(Cl)c2)c1	10	1	12	4	0	/	/	/
N#CC1=C(N)Oc2cc(N)ccc2C1c1cccnc1 (centres undefined)	4	19	-15	-4	4	-11	/	/
CC(NCCC(c1ccccc1)c1ccccc1)c1ccccc1 (centres undefined)	20	16	27	-24	0	28*	51*	55*
COC(=O)C(C(=O)OC)c1ccc(-n2cccc2)cc1	0	26	-8	-10	-4	35*	12	9
COc1ccc(-n2nnnc2C(c2cccc(OC)c2OC)N2CCN(C/C=C/c3ccccc3)CC2)cc1 (centres undefined)	0	/	-23	/	/	/	/	/
O=C(CSc1nccn1-c1ccccc1)Nc1ccc2c(c1)OCO2	2	18	6	4	5	28*	26*	24*
C/C(CC(=O)Nc1ccc(N(C)C)cc1)=N\NC(=O)c1ccc([N+](=O)[O-])cc1	0	/	-4	/	/	27*	7	2
CC(=O)C[C@@H](O)CC(=O)[C@@H]1OC(=O)[C@H](C)C/C=C\Cc2ccccc21	2	10	10	-4	4	/	/	/
COc1ccc(Br)c(C(=O)NCC2CCCCC2)c1	-3	-2	8	-24	-13	1	/	/
COCCNc1cnn(-c2ccccc2)c(=O)c1Cl	3	16	-12	-8	0	24*	-4	0
CC(=O)c1ccc(N2CCN(S(=O)(=O)c3ccc4c(c3)CC(=O)N4)CC2)cc1	2	6	-22	-9	11	-6	/	/
CC1(C)CC(=O)C(C=NCCCO)=C(O)C1	6	10	-2	0	6	27*	8	-3
COc1ccc(Cn2cc(CN3CC(N4CC=CC4)CS3(=O)=O)nn2)cc1 (centres undefined)	1	/	-2	/	/	/	/	/
Cc1ccc(Nc2nc(N)nc(CSC(=S)N3CCOCC3)n2)cc1	1	17	-14	-22	-16	-6	/	/
Clc1ccc2c(NCc3ccco3)ncnc2c1	7	14	21	4	3	23*	6	16
CCO[C@@H]1OC(C(=O)NCc2ccccc2)=C[C@H](c2ccc3c(c2)OCO3)[C@H]1CCCO	10	14	-11	-29	-17	-15	/	/
COc1cc(OC)cc(C(=O)N2CCCC(Nc3ccc(F)cc3)C2)c1 (centres undefined)	-1	16	-11	-40	-18	28*	-15	-11
CCC(=O)c1ccc(OCC(O)Cn2c(C)nc3ccccc32)cc1 (centres undefined)	13	32	25	3	15	28*	24	57*
C#CCNC(=O)C[C@@H]1C[C@@]2(C(=O)OC)CC(C)(C)CC=C2N(Cc2ccccc2)C1=O	2	/	-13	/	/	/	/	/
O=[N+]([O-])c1ccc(N2CCN(c3ccc(F)cc3)CC2)cc1	-1	5	13	10	18	44*	23	37*
SMILES	TAAR1 agonist	OX1R antag-1	TAAR1 antagonist	OX1R antag-2	CHO parental Ca	GPR7 antagonist	GPR7 antag conf	MCHR1 antag
COc1ccc(S(=O)(=O)N2CCCCCC2)cc1C(=O)N(C)CC(=O)Nc1cc(C)ccc1C	3	/	-14	/	/	30*	19	20
Cc1ccccc1N(C(=O)c1snc(C(N)=O)c1N)C(C(=O)NCC1CCCO1)c1ccc(F)cc1 (centres undefined)	6	0	5	-16	-12	-4	/	/
COc1ccc(C(C(=O)NCC2CCCO2)N(Cc2ccco2)C(=O)c2snc(C(N)=O)c2N)cc1OC (centres undefined)	10	20	24	-16	0	-10	/	/
COc1ccccc1N1CCN(CC(=O)Nc2ccc(C)c(F)c2)CC1	6	3	-14	-14	-29	26*	-3	1
COC(=O)CCC(C(=O)CN1C(=O)c2ccccc2C1=O)N1C(=O)c2ccccc2C1=O (centres undefined)	2	/	15	/	/	/	/	/
Cn1c(=O)c(C(=O)COC(=O)c2cc(C3CC3)nc3ccccc23)c(N)n(Cc2ccccc2)c1=O	4	59	-4	-3	-1	10	/	/
Cc1cc(C)c(S(=O)(=O)NCC2CCC(C(=O)NCCCN3CCOCC3)CC2)c(C)c1 (centres undefined)	21	/	-13	/	/	22*	12	7
Oc1ccc(Nc2nnc(-c3ccc(O)cc3)c3ccccc23)cc1	-1	22	-14	20	-6	39*	54*	62*
CC(C)c1cccc(-c2ccc3c(c2)S(=O)(=O)c2cccc(C(=O)NCc4ccccc4Cl)c2C3=O)c1	/	5	/	-9	-17	/	/	/
C[C@H]1CN([C@@H](C)CO)C(=O)c2cc(Br)cnc2O[C@H]1CN(C)C(=O)c1ccccn1	4	/	-4	/	/	/	/	/
Cc1cccn2c(=O)c3cc(C(=O)NCc4ccco4)c(=N)n(C4CCCC4)c3nc12	-6	19	-10	-12	-18	5	/	/
COc1ccccc1-c1cc(C(=O)NC2CCN(C)CC2)c2ccc(Cl)c(C)c2n1	4	3	-7	4	7	43*	69*	81*
C[C@@H]1ON(C)[C@H]2C[C@H]3c4cc(-c5ccc6c(c5)OCO6)ccc4CCN3C[C@@H]12	0	/	-11	/	/	/	/	/
CN(Cc1cccs1)C(=O)COc1cccc2c1OC(C)(C)C2	0	2	-4	-15	-19	/	/	/

Screening results as filed in PubChem.
